In article PMC6282495 (Clinical Pharmacology and Therapeutics, 2018):
pIC50: −log10 of the molar value. Entries after “also recorded” stand apart in the source; their conditions may differ. Like-named read-outs stand apart in the source and are kept apart here.

Legend:
[1] = AZD7986 plasma pharmacokinetics; format: in vivo, human
Outline: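 Healthy male subjects received oral AZD-class test compound. In Part I, single doses of 5–65 mg were given to cohorts of nine, three of them on placebo, with plasma sampled up to 96 h. In Part II, 10, 25 or 40 mg were given once daily for 21 or 28 days, with sampling up to 24 h after the first dose and 96 h after the last. Steady state was checked from predose levels on Days 18–20 and 21/28. Parameters came from noncompartmental analysis.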

Population PK model = format: in vivo, human
Outline: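 Pooled Part I and II plasma concentrations (5–65 mg single doses; 10–40 mg once daily) were fitted with a three-compartment model. It had first-order absorption with lag, a dose-dependent bioavailability power model (relative bioavailability at 5 mg fixed to 1), and volumes per kg bodyweight. Slow peripheral volume and bioavailability were allowed to change between first dose and steady state. Interindividual variability was on Vc, CL, Frel, ka and Alag, with additive log-scale error. Estimates carry 90% CI, with visual predictive checks from 1,000 simulations.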

[2] = system: whole blood neutrophil elastase (NE) activity; experiment: Whole blood NE activity; format: in vivo, human
Outline: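 Part II only: healthy males on 10, 25 or 40 mg once daily for 21 or 28 days, or placebo (pooled). Whole-blood NE activity was expressed as percent change from each subject's baseline, […]. The 25 and 40 mg cohorts had follow-up visits up to 1 month after leaving the unit. ANC-normalized activity was fitted with a transit-compartment maturation model in which plasma concentration inhibits entry into the first compartment via a sigmoid Hill function. Blood neutrophil half-life was fixed from literature and maximal inhibition was fixed at complete.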

[3] = Safety and tolerability in healthy subjects; format: in vivo, human
efflux transporters = experiment: In-house data on efflux transporter substrate status; format: in vitro ADME
[4] = In-house data on metabolic clearance routes and plasma protein binding; format: in vitro ADME
[5] = system: activation of NSPs (NE, Pr3, and CatG) in human primary bone marrow-derived CD34+ neutrophil progenitor cells; details: cited from earlier work
DPP1 = details: once daily, 21 days of dosing; cited from earlier work
NSP activity = details: 21 days of dosing; cited from earlier work
[6] = cited from earlier work
[7] = between first dose and steady state

With Cn1c(=O)oc2ccc(-c3ccc(C[C@@H](C#N)NC(=O)[C@@H]4CNCCCO4)cc3)cc21 [AZD7986] the half-life ([1]; male, human, plasma, po, Terminal half-life, after a single oral dose) was 20 to 26 h, the “Time of maximum plasma levels (Cmax) after dosing” value ([1]; oral dosing, healthy subjects) was 0.5 to 1.5 h and the “Increase in oral bioavailability” value (Population PK model; between 5 and 65 mg, power model) was roughly 2 fold. For the same compound, the “Fsteadystate_change, percent change in bioavailability” value (Population PK model; [7]) was 24.3%, the “Vp,slow,steadystate_change, percent change in volume of slowly equilibrating tissue compartment” value (Population PK model; [7]) was 34% and the “Alag, absorption lag time” value (Population PK model; population PK model estimate) was 0.159 h. For the same compound, the “CL, apparent clearance from central compartment” value (Population PK model; population PK model estimate) was 12.0 L/h, the “IIV Alag, interindividual variability in Alag” value (Population PK model; population PK model estimate) was 21.3% and the “IIV CL, interindividual variability in CL” value (Population PK model; population PK model estimate) was 22.2%. The “IIV Frel, interindividual variability in Frel” value (Population PK model; population PK model estimate) was 18.2%, the “IIV Vc, interindividual variability in Vcentral” value (Population PK model; population PK model estimate) was 53.6% and the “IIV ka, interindividual variability in ka” value (Population PK model; population PK model estimate) was 28.8%. The “Qfast, apparent intercompartmental clearance between plasma and rapidly equilibrating tissues” value (Population PK model; population PK model estimate) was 122 L/h, the “Qslow, apparent intercompartmental clearance between plasma and slowly equilibrating tissues” value (Population PK model; population PK model estimate) was 14.7 L/h and the “Vc, apparent volume per kg bodyweight of central plasma compartment” value (Population PK model; population PK model estimate) was 0.368 L/kg. For the same compound, the “Vp,fast, apparent volume per kg bodyweight of rapidly equilibrating tissue compartment” value (Population PK model; population PK model estimate) was 2.45 L/kg, the “ka, absorption rate constant” value (Population PK model; population PK model estimate) was 0.809 h⁻¹ and the “Fslope, slope parameter for bioavailability vs. dose power model” value (Population PK model; relative to 5 mg single dose) was 0.228. For the same compound, the “Vp,slow, apparent volume per kg bodyweight of slowly equilibrating tissue compartment” value (Population PK model; single dose, population PK model estimate) was 1.97 L/kg, the “Observed reduction of whole blood NE activity, on average” value ([2]; 40 mg dose group, 28 days once daily) was “more than 50%” and the “Recovery of NE activity after cessation of dosing” value ([2]; 25 and 40 mg cohorts, follow-up visits) was “recovers once treatment is stopped”. For the same compound, the “IIV IC50, interindividual variability in IC50” value ([2]; PK-PD model) was 33.3%, the “nH, Hill coefficient” value ([2]; PK-PD model, Imax fixed to 1 (100%)) was 0.697 and the “Average time to steady state of whole blood NE activity after initiation of dosing” value ([2]; implied by estimated MTT, N and PK) was “about 25 days”. For the same compound, the “Start of response in whole blood NE activity after treatment initiation” value ([2]; three active doses compared to placebo) was roughly 12 days, the “Discontinuation of treatment due to skin AE of lichenoid drug eruption” value ([3]; 25 mg, Day 13) was “One subject” and the “Skin findings of special interest seen in the highest dose group” value ([3]; Part II, 40 mg, number of subjects) was “four”. For the same compound, the “Skin findings of special interest seen in subjects treated with AZD7986” value ([3]; Part II, number of subjects) was “five of the six”, the “Effect on the number of neutrophils in blood” value ([3]; Part II, repeated dosing) was “no clinically significant effect” and the “Clinical laboratory results, 12-lead ECGs, telemetry results” value ([3]; Parts I and II) was “No trends were observed”. The Infection risk ([3]; Parts I and II) was “no signal of increased infection risk”, the Serious adverse events ([3]; Parts I and II) was “No serious adverse events” and the “Mild gingival bleeding, AZD7986 versus placebo” value ([3]; gingival probing) was “no difference”. For the same compound, the Overall tolerability ([3]; single doses 5-65 mg, once daily 10-40 mg for 21 or 28 days) was “well tolerated”, the “Substrate for efflux transporters” value (efflux transporters) was “may be a substrate for efflux transporters” and the “Saturable metabolic clearance routes or plasma protein binding” value [4] was “does not indicate”. For the same compound, the Hill coefficient ([5]; NE, Pr3 and CatG) was roughly 0.65, the “Extent of inhibition of activation of all three NSPs” value ([5]; concentration-dependent) was “completely inhibit” and the pIC50 ([5]; read-out: IC50 for inhibition of NSP activation, NE, Pr3 and CatG) was 6.70 to 7.22.
In the case of CC[C@@H](/C=C/C(=O)N1CCc2ccccc21)NC(=O)C1(N)CCOCC1 [GSK2793660], the “DPP1 inhibition in whole blood” value (DPP1) is given as “sustained inhibition; also recorded: sustained, near‐complete”, the “Effect on NSP activity” value (NSP activity) is given as “no clear effect” and the half-life ([6]; administered once daily) is given as 1.5 h. The “Cases of skin desquamation” value [6] was “seven” and the “Downstream effect reported on skin” value [6] was “epidermal desquamation on palmar and plantar surfaces”.
